ChEMBL document CHEMBL1129798, “Analogues of 10-deazaaminopterin and 5-alkyl-5,10-dideazaaminopterin with the 4-substituted 1-naphthoyl group in the place of 4-substituted benzoyl” (J Med Chem, 1996)

What was measured:
HL-60 = assay: In vitro cell growth inhibitory activity against HL60 cell line; format: functional, cell-based; conditions: Homo sapiens
L1210 = assay: In vitro cell growth inhibitory activity against L1210 cell line; format: functional, cell-based; conditions: Mus musculus
Mus musculus [1] = assay: Compound was compared with MTX for in vivo activity against mammary adenocarcinoma E0771 infected mice at a dose of 24 mg/kg; T/C Treated to Control; format: functional
Method in brief: (§1)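 E0771 mammary adenocarcinoma carried in mice, five mice per test group, with an untreated control group. Dosage is given in mg/kg. Average body weight change (g) and average tumor volume (mm3) were recorded at day 10. T/C is expressed relative to the control group.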

Mus musculus [2] = assay: Compound was compared with MTX for in vivo activity against mammary adenocarcinoma E0771 infected mice at a dose of 48 mg/kg; T/C Treated to Control; format: functional; method in brief: as §1
CCRF S-180 = assay: In vitro cell growth inhibitory activity against S180 cell line; format: functional, cell-based; conditions: Mus musculus

Row | IC50 (HL-60) [nM] | IC50 (L1210) [nM] | IC50 (CCRF S-180) [nM] | SMILES | T/C (Mus musculus [1]) [%] | T/C (Mus musculus [2]) [%]
1 | 1.1 | 1.5 | 1.7 | Nc1nc(N)c2nc(CCc3ccc(C(=O)NC(CCC(=O)O)C(=O)O)c4ccccc34)cnc2n1 (stereo unspecified) | 96 | 52
2 | 9.4 | 8.8 | 29 | Cc1c(CCc2ccc(C(=O)NC(CCC(=O)O)C(=O)O)c3ccccc23)cnc2nc(N)nc(N)c12 (stereo unspecified) |  | 
3 | 9.8 | 9 | 29 | CCc1c(CCc2ccc(C(=O)NC(CCC(=O)O)C(=O)O)c3ccccc23)cnc2nc(N)nc(N)c12 (stereo unspecified) |  | 
